Assay results reported in ChEMBL document CHEMBL1126806, “Iron (III)-chelating resins. 3. Synthesis, iron (III)-chelating properties, and in vitro antibacterial activity of compounds containing 3-hydroxy-2-methyl-4(1H)-pyridinone ligands” (1993).
In brackets after ≈: the same amount, converted by molar mass.

What was measured:
[1] = target: Lactotransferrin (Bos taurus) (UniProt P24627); test: Tested for iron mobilization from lactoferrin at physiological pH after 24 hours
Procedure, shortened: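 Lactoferrin fully iron(III)-saturated with FeCl3 in 0.1 M sodium bicarbonate overnight at room temperature (0.78 mM iron); 1.0 mL dialysed against 4 mL chelator (2 mM in 4× PBS) for 24 h at room temperature. Dialysate absorbance at 456 nm, converted by chelator–iron(III) calibration curves; protected derivatives measured after adding an unprotected chelator to the dialysate.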

Listeria innocua [2] = test: Tested for minimum inhibitory concentration against Listeria inocua; assay type: functional
Listeria innocua [3] = test: Tested for growth inhibition against Listeria inocua; assay type: functional; set-up: concentration or dose not given beside the values
Procedure, shortened: (§1)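 Broth growth assay in BHI medium; log-phase culture (24 h plate, 1 h then 2 h at 37 °C with shaking) added to tubes with derivative at 20 mM final, 37 °C for 7 h. Starting CFU/mL 2×10^5 (E. coli) or 5×10^5 (L. inocua). Standard plate counts; % inhibition = (ΔCFU 0–7 h control − ΔCFU 0–7 h test)/ΔCFU 0–7 h control.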

Escherichia coli [4] = test: Tested for growth inhibition against Escherichia coli; assay type: functional; set-up: concentration or dose not given beside the values; procedure, shortened: as §1
Escherichia coli [5] = test: Tested for minimum inhibitory concentration against Escherichia coli; assay type: functional
Procedure, shortened: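 Agar dilution on BHI agar with 2-fold dilutions; spots of 10^4–10^5 CFU applied by multipoint inoculator, 18 h at 37 °C, growth judged visually.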

Chain of Lactotransferrin (Bos taurus) (P24627 whole entry): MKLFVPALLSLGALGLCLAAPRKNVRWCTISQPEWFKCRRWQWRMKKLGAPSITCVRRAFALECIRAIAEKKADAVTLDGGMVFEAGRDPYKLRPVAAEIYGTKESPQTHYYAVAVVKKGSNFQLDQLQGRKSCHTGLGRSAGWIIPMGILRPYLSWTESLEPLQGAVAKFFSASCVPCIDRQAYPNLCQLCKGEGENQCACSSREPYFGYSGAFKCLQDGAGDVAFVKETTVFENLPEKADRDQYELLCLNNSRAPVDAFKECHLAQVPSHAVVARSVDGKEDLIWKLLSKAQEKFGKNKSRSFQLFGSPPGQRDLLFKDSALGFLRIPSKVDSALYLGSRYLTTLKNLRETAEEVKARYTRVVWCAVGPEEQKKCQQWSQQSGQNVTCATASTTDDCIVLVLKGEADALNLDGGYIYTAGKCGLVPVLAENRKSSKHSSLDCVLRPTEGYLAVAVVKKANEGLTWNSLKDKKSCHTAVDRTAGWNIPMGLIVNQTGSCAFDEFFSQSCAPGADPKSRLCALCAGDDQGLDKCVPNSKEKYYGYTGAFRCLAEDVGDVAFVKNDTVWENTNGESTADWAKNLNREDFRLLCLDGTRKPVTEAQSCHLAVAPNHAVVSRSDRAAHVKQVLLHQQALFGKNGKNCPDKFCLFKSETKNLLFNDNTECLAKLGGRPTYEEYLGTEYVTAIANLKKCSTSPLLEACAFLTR

SMILES | Iron mobilized [1] [%] | MIC (Listeria innocua [2]) [mM] | Growth inhibition (Listeria innocua [3]) [%] | Growth inhibition (Escherichia coli [4]) [%] | MIC (Escherichia coli [5]) [mM]
C=C(C)C(=O)NCCn1ccc(=O)c(O)c1C | 63 | 25 (≈ 5910 µg/mL) | 90 | 100 | 5 (≈ 1180 µg/mL)
Cc1c(O)c(=O)ccn1CCN | 60 | 25 (≈ 4200 µg/mL) | 93 | 100 | 5 (≈ 841 µg/mL)
CCn1ccc(=O)c(OCc2ccccc2)c1C | 2 | 50 (≈ 12200 µg/mL) | 72 | 53 | 50 (≈ 12200 µg/mL)
CCC(=O)NCCn1ccc(=O)c(O)c1C | 61 | 25 (≈ 5610 µg/mL) | 86 | 100 | 5 (≈ 1120 µg/mL)
Cc1c(OCc2ccccc2)c(=O)ccn1CCN | 4 | 50 (≈ 12900 µg/mL) | 34 | 0 | 50 (≈ 12900 µg/mL)
C=CC(=O)NCCn1ccc(=O)c(O)c1C | 62 | 25 (≈ 5560 µg/mL) | 87 | 100 | 5 (≈ 1110 µg/mL)
CCn1ccc(=O)c(O)c1C | 71 | 25 (≈ 3830 µg/mL) | 89 | 100 | 5 (≈ 766 µg/mL)
